Paper PMC10685179 (RSC Advances, 2023)
Values after ≈ are worked out from the molar mass of the structure shown. Residues, ends and D or L forms follow the SMILES beside them. *: point of attachment. βNA = c1ccc2cc(N*)ccc2c1

Key:
P. mirabilis KA320 [1] = assay: Agar well-diffusion, inhibition zone; type: cell-based, Proteus mirabilis
Outline: (§1)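 Clinical MDR isolates from complicated UTI patients. Suspensions were made in Tryptic Soya and Sabouraud broths from subcultures on Tryptic Soya and Sabouraud agar plates. Agar well diffusion followed CLSI guidelines, with test compounds applied at 10 μM in DMSO. Fosfomycin and fluconazole were positive controls and DMSO the negative control. Zone diameters were read in mm, in triplicate.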

C. albicans KA205 [2] = assay: Agar well-diffusion, inhibition zone; type: cell-based, Candida albicans; conditions: for zone of inhibition at 10 µM: Candida albicans, KA205, read-out: Average diameter of inhibition zone (ZI)
Outline: as §1

S. aureus KA112 [3] = assay: Agar well-diffusion, inhibition zone; type: cell-based, Staphylococcus aureus
Outline: as §1

E. faecalis KA247 [4] = assay: Broth microdilution MIC and MBC; type: cell-based; conditions: Enterococcus faecalis, KA247, 24 h
C. tropicalis KA205 [5] = assay: Agar well-diffusion, inhibition zone; type: cell-based, Candida tropicalis; conditions: for zone of inhibition at 10 µM: Candida tropicalis, KA205, read-out: Average diameter of inhibition zone (ZI)
Outline: as §1

S. aureus KA112 [6] = assay: Broth microdilution MIC and MBC; type: cell-based; conditions: Staphylococcus aureus; for MIC: KA112, 24 h; for MBC: KA112, read-out: MBC/MIC
E. coli KA780 [7] = assay: Agar well-diffusion, inhibition zone; type: cell-based, Escherichia coli
Outline: as §1

C. tropicalis KA205 [8] = assay: Broth microdilution MIC and MFC; type: cell-based; conditions: Candida tropicalis; for MIC: KA205, 24 h; for MFC: KA205, read-out: MFC/MIC
E. faecalis KA247 [9] = assay: Agar well-diffusion, inhibition zone; type: cell-based, Enterococcus faecalis
Outline: as §1

C. albicans KA205 [10] = assay: Broth microdilution MIC and MFC; type: cell-based; conditions: Candida albicans; for MIC: KA205, 24 h; for MFC: KA205, read-out: MFC/MIC
P. mirabilis KA320 [11] = assay: Broth microdilution MIC and MBC; type: cell-based; conditions: Proteus mirabilis; for MIC: KA320, 24 h; for MBC: KA320, read-out: MBC/MIC
E. coli KA780 [12] = assay: Broth microdilution MIC and MBC; type: cell-based; conditions: Escherichia coli; for MIC: KA780, 24 h; for MBC: KA780, read-out: MBC/MIC
bacterial isolates [13] = assay: Broth microdilution MIC/MBC, bacterial panel; type: cell-based; conditions: pyrrole 6b versus thiophene 6a; bacteria
[14] = system: MDR bacterial and fungal isolates; assay: Broth microdilution MIC/MBC/MFC, whole panel; type: cell-based; conditions: bactericidal/fungicidal if MBC or MFC not greater than four times the MIC
fungal isolates [15] = assay: Agar well-diffusion, inhibition zone, fungal panel; type: cell-based
Outline: as §1

fungal isolates [16] = assay: Time-kill kinetics, fungal isolates; type: cell-based; conditions: at MIC
Outline: (§2)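 Untreated organisms served as controls. Bacteria were sampled at 0, 2, 4, 6, 8, 12, 18 and 24 h, and fungi at 0, 2, 4, 6, 8, 18, 24 and 48 h. Counts were made by plate count and plotted as log10 CFU mL−1 versus time.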

fungal isolates [17] = assay: Broth microdilution MIC/MFC, fungal panel; type: cell-based
E. faecalis KA247 [18] = assay: Checkerboard microdilution synergy with fosfomycin; type: cell-based, Enterococcus faecalis
S. aureus KA112 [19] = assay: Checkerboard microdilution synergy with fosfomycin; type: cell-based, Staphylococcus aureus
[20] = Physical and chemical stability after gamma irradiation; type: physicochemical; conditions: gamma radiation 3.0 kGy to 20.0 kGy
Outline: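 Compound powders in sterile tubes were irradiated by a 60Co source at 3.0, 5.0, 7.0, 10.0, 15.0 and 20.0 kGy, at a dose rate of 0.9 kGy h−1. Non-irradiated and irradiated samples were checked for physical and chemical changes by UV-VIS spectrophotometry at 560 nm.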

bacterial isolates [21] = assay: Time-kill kinetics, bacterial isolates; type: cell-based; conditions: at MIC
Outline: as §2

E. coli KA780 [22] = assay: Checkerboard microdilution synergy with fosfomycin; type: cell-based, Escherichia coli
E. coli MurA enzyme = E. coli MurA enzyme (Escherichia coli, UniProt P0A749); assay: MurA enzyme inhibition assay; type: biochemical
C. albicans KA205 [23] = assay: Checkerboard microdilution synergy with fluconazole; type: cell-based, Candida albicans
[24] = system: fosfomycin-resistant (FO-R) E. coli KA780; assay: SEM of outer membrane integrity; type: cell-based; conditions: at MIC, compared with DMSO
MDR microbial isolates = assay: Time-kill kinetics, whole panel; type: cell-based; conditions: all pathogenic isolates
Outline: as §2

[25] = system: BNL: mouse normal liver cells; assay: SRB cytotoxicity assay on normal cells; type: cell-based
Outline: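 Mouse normal liver BNL cells were grown in DMEM with 10% heat-inactivated FBS, penicillin and streptomycin, at 37 °C in 5% CO2. […] SRB assay: 10% TCA fixation at 4 °C for 1 h, 0.4% SRB for 10 min at room temperature, 1% acetic acid washes, 10 mM Tris solubilisation, absorbance at 540 nm. Mean of three, with SD.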

C. tropicalis KA205 [26] = assay: Checkerboard microdilution synergy with fluconazole; type: cell-based, Candida tropicalis
P. mirabilis KA320 [27] = assay: Checkerboard microdilution synergy with fosfomycin; type: cell-based, Proteus mirabilis
E. coli Kam3-AcrB = assay: Ethidium bromide; type: cell-based; conditions: phosphonates 0.06 to 2 μg mL^−1; PaβN 20 μg mL^−1
Outline: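 E. coli Kam3-AcrB (pSYC plasmid encoding AcrB) was grown to mid-log phase in TS broth and pelleted at 5000×g for 5 min at 4 °C. Cells were washed twice in PBS pH 7.4 and adjusted to OD600 ≈0.5. Cells were treated with phosphonates (0.06–2 μg mL−1) or 0.1% DMSO for 12 h, then combined with EtBr, 25 mM glucose (final) and PaβN 20 μg mL−1. Fluorescence was read over 38 min, […], as RFU.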

[28] = 10 μM (DMSO), mean of three ± SEM

Sequence of E. coli MurA enzyme (P0A749 whole entry): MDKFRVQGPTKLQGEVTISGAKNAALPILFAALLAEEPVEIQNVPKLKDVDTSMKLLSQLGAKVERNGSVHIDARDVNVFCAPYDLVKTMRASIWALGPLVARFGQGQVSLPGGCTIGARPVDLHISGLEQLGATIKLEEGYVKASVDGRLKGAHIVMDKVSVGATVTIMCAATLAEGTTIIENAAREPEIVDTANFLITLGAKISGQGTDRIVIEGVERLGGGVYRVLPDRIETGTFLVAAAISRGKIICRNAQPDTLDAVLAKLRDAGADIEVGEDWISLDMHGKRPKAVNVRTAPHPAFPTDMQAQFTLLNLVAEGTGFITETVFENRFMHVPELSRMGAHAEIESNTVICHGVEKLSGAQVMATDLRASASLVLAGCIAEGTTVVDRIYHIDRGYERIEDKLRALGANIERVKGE

O=[N+]([O-])c1ccc(-c2nn(-c3ccccc3)c3sc(NC(c4ccc[nH]4)P(=O)(Oc4ccccc4)Oc4ccccc4)nc23)cc1 (stereo not drawn) [Compound 6b, Diphenyl(((3-(4-nitrophenyl)-1-phenyl-1H-pyrazolo[4,3-d]thiazol-5-yl)amino)(1H-pyrrol-2-yl)methyl)phosphonate]
zone of inhibition at 10 µM (P. mirabilis KA320 [1]; Proteus mirabilis, KA320, read-out: Average diameter of inhibition zone (ZI)): 22 ± 0.12 mm | zone of inhibition at 10 µM (C. albicans KA205 [2]): 21 ± 0.91 mm | zone of inhibition at 10 µM (S. aureus KA112 [3]; Staphylococcus aureus, KA112, read-out: Average diameter of inhibition zone (ZI)): 23 ± 0.77 mm | MIC (E. faecalis KA247 [4]): 0.25 µg/mL (≈ 0.385 µM) | zone of inhibition at 10 µM (C. tropicalis KA205 [5]): 21 ± 0.7 mm | MIC (S. aureus KA112 [6]): 0.125 µg/mL (≈ 0.193 µM) | MBC (S. aureus KA112 [6]): 0.5 µg/mL (≈ 0.771 µM) | zone of inhibition at 10 µM (E. coli KA780 [7]; Escherichia coli, KA780, read-out: Average diameter of inhibition zone (ZI)): 24 ± 0.86 mm | MIC (C. tropicalis KA205 [8]): 0.5 µg/mL (≈ 0.771 µM) | MFC (C. tropicalis KA205 [8]): 1 µg/mL (≈ 1.54 µM) | zone of inhibition at 10 µM (E. faecalis KA247 [9]; Enterococcus faecalis, KA247, read-out: Average diameter of inhibition zone (ZI)): 22 ± 0.55 mm | MIC (C. albicans KA205 [10]): 0.25 µg/mL (≈ 0.385 µM) | MFC (C. albicans KA205 [10]): 1 µg/mL (≈ 1.54 µM) | MIC (P. mirabilis KA320 [11]): 0.25 µg/mL (≈ 0.385 µM) | MBC (P. mirabilis KA320 [11]): 1 µg/mL (≈ 1.54 µM) | MIC (E. coli KA780 [12]): 0.125 µg/mL (≈ 0.193 µM) | MBC (E. coli KA780 [12]): 0.5 µg/mL (≈ 0.771 µM) | higher activity by MIC (bacterial isolates [13]): ~8 folds

OC(Cn1cncn1)(Cn1cncn1)c1ccc(F)cc1F [FCA, fluconazole, reference compound]
zone of inhibition at 10 µM (C. albicans KA205 [2]): 17 ± 0.99 mm | bactericidal/fungicidal effect [14]: bactericidal and fungicidal activities | zone of inhibition at 10 µM (C. tropicalis KA205 [5]): 17 ± 0.15 mm | MIC (C. tropicalis KA205 [8]): 4 µg/mL (≈ 13.1 µM) | MFC (C. tropicalis KA205 [8]): 0.5 µg/mL (≈ 1.63 µM) | zone of inhibition at 10 µM (fungal isolates [15]): 17 mm | MIC (C. albicans KA205 [10]): 2 µg/mL (≈ 6.53 µM) | MFC (C. albicans KA205 [10]): 1 µg/mL (≈ 3.27 µM) | time of maximum killing rate / maximum reduction in cell counts (fungal isolates [16]): 48 h | MFC (fungal isolates [17]): 2 µg/mL (≈ 6.53 µM)

CN(C)c1ccc(C(Nc2nc3c(-c4ccc([N+](=O)[O-])cc4)nn(-c4ccccc4)c3s2)P(=O)(Oc2ccccc2)Oc2ccccc2)cc1 (stereo not drawn) [Compound 5b, Diphenyl((4-(dimethylamino)phenyl)((3-(4-nitrophenyl)-1-phenyl-1H-pyrazolo[4,3-d]thiazol-5-yl)amino)methyl)phosphonate]
Average diameter of inhibition zone (ZI) (P. mirabilis KA320 [1]; [28]): 23 ± 0.78 mm | Average diameter of inhibition zone (ZI) (C. albicans KA205 [2]; [28]): 22 ± 0.22 mm | Average diameter of inhibition zone (ZI) (S. aureus KA112 [3]; [28]): 24 ± 0.03 mm | combination effect (E. faecalis KA247 [18]): S (FICI ≤ 0.5 (synergism)) | Fractional inhibitory concentration index (ΣFICI) (E. faecalis KA247 [18]; combination with fosfomycin): 0.5 | MIC (E. faecalis KA247 [4]): 0.125 µg/mL (≈ 0.178 µM) | Average diameter of inhibition zone (ZI) (C. tropicalis KA205 [5]; [28]): 21 ± 0.32 mm | MIC (S. aureus KA112 [6]): 0.06 µg/mL (≈ 0.0854 µM) | MBC (S. aureus KA112 [6]): 1 µg/mL (≈ 1.42 µM) | combination effect (S. aureus KA112 [19]): S (FICI ≤ 0.5 (synergism)) | Fractional inhibitory concentration index (ΣFICI) (S. aureus KA112 [19]; combination with fosfomycin): 0.5 | physical changes (odor, color, clarity, solubility, and form) after irradiation [20]: no changes occurred | stability of the chemical structure after irradiation ([20]; UV-VIS spectrophotometer): confirmed the stability of the chemical structure | Average diameter of inhibition zone (ZI) (E. coli KA780 [7]; [28]): 25 ± 0.00 mm | time of maximum killing rate (bacterial isolates [21]): 8 h | MIC (C. tropicalis KA205 [8]): 0.5 µg/mL (≈ 0.712 µM) | MFC (C. tropicalis KA205 [8]): 0.5 µg/mL (≈ 0.712 µM) | Average diameter of inhibition zone (ZI) (E. faecalis KA247 [9]; [28]): 23 ± 0.88 mm | combination effect (E. coli KA780 [22]): S (FICI ≤ 0.5 (synergism)) | Fractional inhibitory concentration index (ΣFICI) (E. coli KA780 [22]; combination with fosfomycin): 0.25 | MIC (C. albicans KA205 [10]): 0.125 µg/mL (≈ 0.178 µM) | MFC (C. albicans KA205 [10]): 1 µg/mL (≈ 1.42 µM) | IC50 (E. coli MurA enzyme; IC50, preincubation 0 min): 45 µM | IC50 (E. coli MurA enzyme; IC50, preincubation 10 min): 4.5 µM | RA (residual activity) (E. coli MurA enzyme; at 100 μM, preincubation 10 min): 4 ± 0.55% | remaining activity at 100 µM (E. coli MurA enzyme; read-out: RA (residual activity), at 100 μM, preincubation 10 min): 7% | combination effect (C. albicans KA205 [23]): P (0.5 < FICI > 1 (partial synergism)) | Fractional inhibitory concentration index (ΣFICI) (C. albicans KA205 [23]; combination with fluconazole): 0.75 | MIC (P. mirabilis KA320 [11]): 0.25 µg/mL (≈ 0.356 µM) | MBC (P. mirabilis KA320 [11]): 0.5 µg/mL (≈ 0.712 µM) | time of maximum killing rate / maximum reduction in cell counts (fungal isolates [16]): 18 h | effect on outer membrane (SEM image) [24]: perturbation in the membrane and distinct ruptures of the OM integrity | MIC (E. coli KA780 [12]): 0.06 µg/mL (≈ 0.0854 µM) | MBC (E. coli KA780 [12]): 0.5 µg/mL (≈ 0.712 µM) | microbial reduction relative to the initial inoculum (MDR microbial isolates): ≥ 3 log10 | IC50 [25]: > 100 µM | combination effect (C. tropicalis KA205 [26]): P (0.5 < FICI > 1 (partial synergism)) | Fractional inhibitory concentration index (ΣFICI) (C. tropicalis KA205 [26]; combination with fluconazole): 0.75 | combination effect (P. mirabilis KA320 [27]): S (FICI ≤ 0.5 (synergism)) | Fractional inhibitory concentration index (ΣFICI) (P. mirabilis KA320 [27]; combination with fosfomycin): 0.25

NC(N)=NCCC[C@H](NC(=O)[C@@H](N)Cc1ccccc1)C(=O)Nc1ccc2ccccc2c1 [PAβN] (H-Phe-Arg-βNA)
EtBr accumulation (E. coli Kam3-AcrB): increases the accumulation of EtBr
